Test results: ChEMBL document CHEMBL1932924, “Design, synthesis, and biological evaluation of 4-phenylpyrrole derivatives as novel androgen receptor antagonists” (Bioorg Med Chem, 2012)
pEC50, pIC50: −log10 of the molar value. Converted amounts (≈) assume the structure as drawn.

Legend:
Androgen receptor [1] = target: T1, Androgen receptor (Homo sapiens, UniProt P10275, W742C); assay: Antagonist activity at human androgen receptor W741C mutant expressed in COS7 cells assessed as inhibition of DHT-induced luciferase activity after 24 hrs by reporter gene assay; assay type: functional, cell-based, COS-7
Mus musculus [2] = assay: Antiandrogenic activity in ICR mouse assessed as reduction of ventral prostate weight at 2.5 mg/kg, po bid administered for 7 days relative to control; assay type: functional, Prostate gland; design: scale not given: the % may be the effect or the level left
Procedure, shortened: (§1)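 8-week-old male ICR mice, intact, dosed orally for seven days; n = 8 per group. Ventral prostate weighed the day after the last dose. Reduction = decrease in test group ÷ decrease in castrated group × 100. Controls are vehicle-treated mice. Significance by Williams test or unpaired Student's test versus control.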

Androgen receptor [3] = target: T1, Androgen receptor; assay: Agonist activity at human androgen receptor W741C mutant expressed in COS7 cells assessed as luciferase activity after 24 hrs by reporter gene assay; assay type: functional, cell-based, COS-7
Mus musculus [4] = assay: Antiandrogenic activity in ICR mouse assessed as reduction of ventral prostate weight at 25 mg/kg, po bid administered for 7 days relative to control; assay type: functional, Prostate gland; design: scale not given: the % may be the effect or the level left; procedure, shortened: as §1
[5] = Antitumor activity against human JDCaP cells expressing wild type AR xenografted in testosterone propionate-challenged castrated BALB/c nude mouse assessed as decrease in tumor volume at 6.25 mg/kg, po bid administered for 29 days measured on day 28 relative to control; assay type: functional
Procedure, shortened: (§2)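 Nude mice carrying JDCaP tumours, n = 7 per group, castrated and given s.c. testosterone propionate 0.2 mg/kg once daily for 29 days. Oral twice-daily dosing in 0.5% methylcellulose over the same period; controls get vehicle plus TP. Tumour volume measured weekly. T/C = increase in tumour volume versus control × 100.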

Mus musculus [6] = assay: Antiandrogenic activity in ICR mouse assessed as reduction of ventral prostate weight at 7.5 mg/kg, po bid administered for 7 days relative to control; assay type: functional, Prostate gland; design: scale not given: the % may be the effect or the level left; procedure, shortened: as §1
Mus musculus [7] = assay: Antiandrogenic activity in ICR mouse assessed as ventral prostate weight at 7.5 mg/kg, po bid administered for 7 days (reference value: 14.6 +/- […]); assay type: functional, Prostate gland; procedure, shortened: as §1
[8] = AUC in mouse at 5 mg/kg, po; assay type: ADME, organism-based; design: dose 5 mg/kg, route oral; conditions: plasma
Procedure, shortened: (§3)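 Mice given a single oral 5 mg/kg dose; n = 3. AUC, bioavailability (F) and mean residence time derived from plasma exposure.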

[9] = Antitumor activity against human JDCaP cells expressing wild type AR xenografted in testosterone propionate-challenged castrated BALB/c nude mouse assessed as decrease in tumor volume at 6.25 mg/kg, po bid administered for 29 days measured on day 28 (reference value: 681.8 +/- 75 mm3); assay type: functional; procedure, shortened: as §2
Androgen receptor [10] = target: T2, Androgen receptor (Homo sapiens, UniProt P10275); assay: Agonist activity at human androgen receptor expressed in COS7 cells assessed as luciferase activity after 24 hrs by reporter gene assay; assay type: functional, cell-based, COS-7
T2 sequence (P10275 whole entry): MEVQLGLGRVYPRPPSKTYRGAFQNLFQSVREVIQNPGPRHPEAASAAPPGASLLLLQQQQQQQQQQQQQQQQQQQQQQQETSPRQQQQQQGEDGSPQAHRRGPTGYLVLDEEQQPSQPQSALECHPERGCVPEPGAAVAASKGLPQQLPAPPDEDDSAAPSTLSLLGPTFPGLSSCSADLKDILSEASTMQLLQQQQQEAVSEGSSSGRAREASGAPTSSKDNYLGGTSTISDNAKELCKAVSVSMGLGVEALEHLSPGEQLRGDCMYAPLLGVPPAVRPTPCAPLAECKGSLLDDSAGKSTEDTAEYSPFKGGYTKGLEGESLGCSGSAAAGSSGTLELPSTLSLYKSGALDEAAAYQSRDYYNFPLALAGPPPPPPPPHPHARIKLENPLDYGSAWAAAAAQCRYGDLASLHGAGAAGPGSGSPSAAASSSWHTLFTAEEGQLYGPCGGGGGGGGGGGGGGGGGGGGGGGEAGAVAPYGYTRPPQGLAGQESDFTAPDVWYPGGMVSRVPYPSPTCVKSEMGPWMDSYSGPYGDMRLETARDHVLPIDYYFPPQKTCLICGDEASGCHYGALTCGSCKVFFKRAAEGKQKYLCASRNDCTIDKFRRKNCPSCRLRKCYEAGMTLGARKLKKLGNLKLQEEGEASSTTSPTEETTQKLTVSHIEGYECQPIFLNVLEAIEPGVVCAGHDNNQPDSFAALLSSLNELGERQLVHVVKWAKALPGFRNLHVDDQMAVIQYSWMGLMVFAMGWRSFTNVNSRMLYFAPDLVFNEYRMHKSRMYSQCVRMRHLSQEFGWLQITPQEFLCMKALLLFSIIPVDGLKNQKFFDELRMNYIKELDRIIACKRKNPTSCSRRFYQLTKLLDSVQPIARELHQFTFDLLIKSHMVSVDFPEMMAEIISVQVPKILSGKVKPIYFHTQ

[11] = Solubility in aqueous buffer solution at pH 6.8; assay type: physicochemical
Procedure, shortened: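 DMSO stock added to aqueous buffer at pH 6.8 and incubated. Precipitate removed by filtration; filtrate concentration measured by HPLC.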

Androgen receptor [12] = target: T2, Androgen receptor; assay: Antagonist activity at human androgen receptor expressed in COS7 cells assessed as inhibition of DHT-induced luciferase activity after 24 hrs by reporter gene assay; assay type: functional, cell-based, COS-7
[13] = Antitumor activity against human JDCaP cells expressing wild type AR xenografted in testosterone propionate-challenged castrated BALB/c nude mouse assessed as decrease in tumor volume at 3.125 mg/kg, po bid administered for 29 days measured on day 28 relative to control; assay type: functional; procedure, shortened: as §2
[14] = Antitumor activity against human JDCaP cells expressing wild type AR xenografted in testosterone propionate-challenged castrated BALB/c nude mouse assessed as decrease in tumor volume at 3.125 mg/kg, po bid administered for 29 days measured on day 28 (reference value: 681.8 +/- 75 mm3); assay type: functional; procedure, shortened: as §2
Mus musculus [15] = assay: Antiandrogenic activity in ICR mouse assessed as ventral prostate weight at 2.5 mg/kg, po bid administered for 7 days (reference value: 14.6 +/- […]); assay type: functional, Prostate gland; procedure, shortened: as §1
Mus musculus [16] = assay: Antiandrogenic activity in ICR mouse assessed as ventral prostate weight at 25 mg/kg, po bid administered for 7 days (reference value: 14.6 +/- […]); assay type: functional, Prostate gland; procedure, shortened: as §1
Mus musculus [17] = assay: Toxicity in BALB/c mouse assessed as body weight at 25 mg/kg, po bid administered for 29 days measured on day 28 (reference value: 17.6 +/- 0.4g); assay type: organism-based; design: dose 25 mg/kg, route oral; conditions: in vivo, 696 h
[18] = Oral bioavailability in mouse at 5 mg/kg; assay type: ADME, organism-based; conditions: in vivo; procedure, shortened: as §3
[19] = (§4) Antitumor activity against human LNCaP-FGC cells expressing androgen receptor W741C/[…] mutant xenografted in castrated BALB/c nude mouse assessed as decrease in prostate specific antigen level in plasma at 25 mg/kg, po bid administered for 29 days measured on day 28 (reference value: 35.8 +/- 10.7 ng/mL); assay type: functional, LNCaP-Clone-FGC
Androgen receptor [20] = target: T3, Androgen receptor (Homo sapiens, UniProt P10275, T878A); assay: Displacement of [17-alpha-methyl-3H]-mibolerone from human androgen receptor T877A mutant expressed in HEK293 derived FreeStyle293F cells after 3 hrs; assay type: cell-based
[21] = Mean residence time in mouse at 5 mg/kg, po; assay type: ADME, organism-based; design: dose 5 mg/kg, route oral; conditions: in vivo; procedure, shortened: as §3
[22] = Antitumor activity against human LNCaP-FGC cells expressing androgen receptor W741C/[…] mutant xenografted in castrated BALB/c nude mouse assessed as effect on tumor volume at 25 mg/kg, po bid administered for 29 days measured on day 28 (reference value: 402 +/- 47.7 mm3); assay type: functional, LNCaP-Clone-FGC
Androgen receptor [23] = target: T3, Androgen receptor; assay: Agonist activity at human androgen receptor T877A mutant expressed in COS7 cells assessed as luciferase activity after 24 hrs by reporter gene assay; assay type: functional, cell-based, COS-7
Androgen receptor [24] = target: T3, Androgen receptor; assay: Antagonist activity at human androgen receptor T877A mutant expressed in COS7 cells assessed as inhibition of DHT-induced luciferase activity after 24 hrs by reporter gene assay; assay type: functional, cell-based, COS-7
Androgen receptor [25] = target: T2, Androgen receptor; assay: Displacement of [17-alpha-methyl-3H]-mibolerone from human androgen receptor expressed in HEK293 derived FreeStyle293F cells after 3 hrs; assay type: cell-based
[26] = Antitumor activity against human LNCaP-FGC cells expressing androgen receptor W741C/[…] mutant xenografted in castrated BALB/c nude mouse assessed as effect on tumor volume at 25 mg/kg, po bid administered for 29 days measured on day 28 relative to control; assay type: functional, LNCaP-Clone-FGC
[27] = as §4, with “20” for “25”, “qd” for “bid”; assay type: functional, LNCaP-Clone-FGC
Procedure, shortened: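 LNCaP-cxD2 flank xenografts in castrated BALB/c nude mice (n=7), grouped at ~200 mm3. Oral dosing for 29 days from castration, vehicle 0.5% methylcellulose. Blood taken at study end for plasma PSA.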

[28] = Antitumor activity against human JDCaP cells expressing wild type AR xenografted in testosterone propionate-challenged castrated BALB/c nude mouse assessed as decrease in tumor volume at 20 mg/kg, po qd administered for 29 days measured on day 28 relative to control; assay type: functional
Procedure, shortened: (§5)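 JDCaP tumours in nude mice (n=7) castrated the day after grouping. Testosterone propionate 0.2 mg/kg sc once daily for 29 days. Oral drug or 0.5% methylcellulose vehicle for the same period. Tumour volume measured weekly. T/C = volume increase vs testosterone-treated vehicle control × 100.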

[29] = Antitumor activity against human JDCaP cells expressing wild type AR xenografted in testosterone propionate-challenged castrated BALB/c nude mouse assessed as decrease in tumor volume at 20 mg/kg, po bid administered for 29 days measured on day 28 (reference value: 1736.6 +/- 486.2 mm3); assay type: functional; procedure, shortened: as §5
[30] = Antitumor activity against human LNCaP-FGC cells expressing androgen receptor W741C/[…] mutant xenografted in castrated BALB/c nude mouse assessed as effect on tumor volume at 20 mg/kg, po qd administered for 29 days measured on day 28 (reference value: 402 +/- 47.7 mm3); assay type: functional, LNCaP-Clone-FGC
Mus musculus [31] = assay: Antiandrogenic activity in ICR mouse assessed as reduction of ventral prostate weight at 100 mg/kg, po qd administered for 7 days relative to control; assay type: functional, Prostate gland; design: scale not given: the % may be the effect or the level left
Procedure, shortened: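 Male ICR mice, 8 weeks old, n=8, dosed orally for seven days with vehicle and castrated groups. Prostate weighed the day after the last dose. % reduction = treated-group weight decrease ÷ castrated-group decrease × 100.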

Mus musculus [32] = assay: Toxicity in BALB/c mouse assessed as body weight at 20 mg/kg, po qd administered for 29 days measured on day 28 (reference value: 17.6 +/- 0.4g); assay type: organism-based; design: dose 20 mg/kg, route oral; conditions: in vivo, 696 h
[33] = Antitumor activity against human LNCaP-FGC cells expressing androgen receptor W741C/[…] mutant xenografted in castrated BALB/c nude mouse assessed as effect on tumor volume at 20 mg/kg, po qd administered for 29 days measured on day 28 relative to control; assay type: functional, LNCaP-Clone-FGC
Procedure, shortened: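 LNCaP-cxD2 flank xenografts in BALB/c nude mice, grouped at ~200 mm3 (n=7) and castrated next day. Oral dosing for 29 days, vehicle 0.5% methylcellulose. Weekly caliper volumes. T/C = tumour volume increase vs castration (vehicle) group × 100.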

T3 sequence (P10275 whole entry T878A): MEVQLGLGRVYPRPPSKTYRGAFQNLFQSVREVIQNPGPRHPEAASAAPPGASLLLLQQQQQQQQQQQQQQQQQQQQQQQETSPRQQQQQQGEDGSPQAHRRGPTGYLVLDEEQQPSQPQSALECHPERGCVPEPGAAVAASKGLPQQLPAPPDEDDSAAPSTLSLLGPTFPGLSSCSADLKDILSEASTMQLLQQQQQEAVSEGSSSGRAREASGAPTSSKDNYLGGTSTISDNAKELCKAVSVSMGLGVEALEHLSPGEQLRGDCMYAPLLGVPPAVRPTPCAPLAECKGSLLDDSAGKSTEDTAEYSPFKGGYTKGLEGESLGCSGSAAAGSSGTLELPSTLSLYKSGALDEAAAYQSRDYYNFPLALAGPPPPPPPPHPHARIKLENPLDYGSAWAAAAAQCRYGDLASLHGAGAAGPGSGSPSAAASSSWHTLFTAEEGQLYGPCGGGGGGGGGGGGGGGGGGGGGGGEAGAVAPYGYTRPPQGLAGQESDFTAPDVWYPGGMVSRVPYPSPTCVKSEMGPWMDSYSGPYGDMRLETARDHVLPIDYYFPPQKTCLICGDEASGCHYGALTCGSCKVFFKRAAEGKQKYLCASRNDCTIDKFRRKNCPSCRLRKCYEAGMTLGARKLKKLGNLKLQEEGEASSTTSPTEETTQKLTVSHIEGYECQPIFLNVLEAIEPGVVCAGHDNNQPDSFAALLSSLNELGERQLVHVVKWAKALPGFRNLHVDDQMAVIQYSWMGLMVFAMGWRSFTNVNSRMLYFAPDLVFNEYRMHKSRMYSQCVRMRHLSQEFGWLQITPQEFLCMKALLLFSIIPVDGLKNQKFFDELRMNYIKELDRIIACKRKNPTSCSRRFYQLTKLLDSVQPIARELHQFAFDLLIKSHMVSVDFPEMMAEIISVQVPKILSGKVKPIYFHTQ
T1 sequence (P10275 whole entry W742C): as the sequence (P10275 whole entry T878A) above, with W742C, A878T counted along it

## Cc1c(C#N)c(-c2ccc(C#N)cc2)c(C)n1Cc1cnc(Cl)c(CO)c1
Androgen receptor [1]
  pIC50: 6.55
Mus musculus [2]
  Activity: 16%
Androgen receptor [3]
  pEC50: < 5.00
Mus musculus [4]
  Activity: 74%
[5]
  T/C: -44.8%
Mus musculus [6]
  Activity: 31%
Mus musculus [7]
  Activity: 12.2 mg
[8]
  AUC: 19200 ng·h/mL
[9]
  Activity: 94.8 mm3
Androgen receptor [10]
  pEC50: < 5.00
[11]
  solubility: 15 µg/mL (≈ 39.8 µM)
Androgen receptor [12]
  pIC50: 7.60
[13]
  T/C: -44.7%
[14]
  Activity: 88.4 mm3
Mus musculus [15]
  Activity: 13.4 mg
Mus musculus [16]
  Activity: 8.9 mg
Mus musculus [17]
  Activity: 22.9 g
[18]
  bioavailability: 104%
[19]
  Activity: 1 ng/mL
Androgen receptor [20]
  pIC50: 7.00
[21]
  MRT: 4.85 h
[22]
  Activity: 269.3 mm3
Androgen receptor [23]
  pEC50: < 5.00
Androgen receptor [24]
  pIC50: 6.96
Androgen receptor [25]
  pIC50: 7.43
[26]
  T/C: 15.8%

## CC(O)(CS(=O)(=O)c1ccc(F)cc1)C(=O)Nc1ccc(C#N)c(C(F)(F)F)c1 (stereo not drawn) [BICALUTAMIDE]
[27]
  Activity: 38.5 ng/mL
[28]
  T/C: -70.2%
[29]
  Activity: 212.2 mm3
[30]
  Activity: 461.5 mm3
Mus musculus [31]
  Activity: 40%
Mus musculus [32]
  Activity: 17.9 g
[33]
  T/C: 137.9%
